Hits are enriched below; roughly 3.1% of the tested compounds scored in any of these assays.
Apaf-1 inh: inhibitors of human Apaf-1 apoptosome; hit rate 0.71% among 330,000; inhibition, % at 20 µM; reconstituted apoptosome caspase-3 activity, DEVD-Rh110 fluorescence; active = inhibition of at least 40% at 20 µM;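 note: plate controls were DMSO wells for no effect and DEVD-CHO caspase inhibitor wells for full effect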
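Medium: Hepes buffer, pH 7.5 / System: biochemical Apaf-1 apoptosome reconstitution / Measured by: Rh110 fluorescence, excitation 480 nm, emission 540 nm / Times: compound with Apaf-1, dATP, procaspase-3 30 min, then 50 min reaction, room temperature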
UBC13 polyUb: blocks human UBC13 polyubiquitin chain formation; AID 485273; inhibition, % at 20 µM; P61088; TR-FRET; hit rate 0.47% among 330,000; in the data active = inhibition above about 45%, passing the limit was not always enough
Target sequence (P61088 whole entry, looked up): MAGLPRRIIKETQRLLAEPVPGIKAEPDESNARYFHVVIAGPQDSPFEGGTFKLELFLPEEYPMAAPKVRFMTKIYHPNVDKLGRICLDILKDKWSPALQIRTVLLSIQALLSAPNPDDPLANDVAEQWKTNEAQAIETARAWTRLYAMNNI
MEKK3 PB1 HTS: raises or lowers MEK5 binding to the human MEKK3 PB1 domain; Q99759; bead-based flow cytometry, Alexa488-MEK5 binding to MEKK3; actives lie on both sides; 0 = blocked by unlabeled MEK5, 100 = vehicle; binding response (% of control), % at 10 µM; hit rate 1.4% among 290,000;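 active = binding response more than 3 SD above or below the average of its plate-row segment, actives on both sides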;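 note: Alexa488 bead fluorescence after subtracting the streptavidin-only scavenger bead signal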
MEKK2 WT-MEK5: raises or lowers MEK5 binding to wildtype human MEKK2 PB1 domain; Q9Y2U5; bead flow cytometry, Alexa488-MEK5 binding to MEKK2 WT; actives lie on both sides; binding response (% of control), % at 10 µM; hit rate 1.1% among 290,000; AID 1531; in the data active = binding response below about 67% or above about 130%
PREPL inhibitor: inhibits the human prolyl oligopeptidase-like enzyme. Q4J6C6. recombinant PREPL, fluorescence polarization activity-based probe. inhibition, % at 5.96 µM. hit rate 0.68% among 320,000; in the data active = inhibition above about 43%;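 note: 0% = enzyme with DMSO and 100% = wells lacking enzyme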
MEKK2 mut-MEK5: signal of MEK5 binding to mutant human MEKK2 PB1 domain; bead flow cytometry, Alexa488-MEK5 binding to MEKK2 mutant; percent response, % at 10 µM; hit rate 0.35% among 290,000; AID 1530; in the data active = percent response above about 24%, passing the limit was not always enough
MEKK2wt confirm: raises or lowers MEK5 binding to wildtype human MEKK2, retest; bead flow cytometry, Alexa488-MEK5 binding to MEKK2 WT; actives lie on both sides; binding response (% of control), % at 10 µM; shares compounds with MEKK3 PB1 HTS; hit rate 2.4% among 5,900; in the data active = binding response below about 16% or above about 210%; inactive = in between
MEKK2mut confirm: signal of MEK5 binding to mutant human MEKK2, retest; shares compounds with MEKK3 PB1 HTS; bead flow cytometry, Alexa488-MEK5 binding to MEKK2 mutant; percent response, % at 10 µM; hit rate 2% among 5,900; AID 1893; in the data active = percent response mostly above about 71%, no sharp cut-off; inactive = mostly below about 38%;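 note: higher means compound restores mutant binding toward wildtype level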
MEKK3 confirm: MEKK3-MEK5 PB1 inhibition, single concentration confirmation | binding response (% of control), % at 10 µM | hit rate 1.8% among 5,900 | bead flow cytometry, Alexa488-MEK5 binding to MEKK3; hits give low values | shares compounds with MEKK3 PB1 HTS;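 active = binding response below 72% of control, or above a set upper limit, though filed actives all read lower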;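 note: 100% = DMSO only wells and 0% = binding blocked by excess unlabeled MEK5; lower values mean stronger disruption of MEK5 binding to MEKK3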
The depositor's hits bear a star; [ ] = dose if it differs, or a comment.

`COc1cc(NC(=O)c2cc([N+](=O)[O-])ccc2NC(=O)CN2CCN(c3ccccn3)CC2)cc(OC)c1` gave Apaf-1 inh 12.1, UBC13 polyUb -7.6, MEKK3 PB1 HTS 95.0, MEKK2 WT-MEK5 89.0, PREPL inhibitor 15.5 and MEKK2 mut-MEK5 -8.0.
Screening CC(C)c1nc(N2CCN(C(=O)c3ccccc3)CC2)c(C#N)c2c1COC(C)(C)C2 returned Apaf-1 inh 39.4, UBC13 polyUb 1.1, MEKK3 PB1 HTS 106.0, MEKK2 WT-MEK5 106.0, PREPL inhibitor 6.1 and MEKK2 mut-MEK5 2.0.
Screening Cc1cccc(NC(=O)C2CC3CCC2C3)c1C (centres undefined) returned Apaf-1 inh -0.6, UBC13 polyUb -4.6 and PREPL inhibitor 10.3.
CC(C)(CNC(=O)c1cccc(F)c1)CNC(=O)c1cccc(F)c1 was read as Apaf-1 inh -6.9, UBC13 polyUb -10.4 and PREPL inhibitor 0.7.
For COc1cc(/C=C2\SC(=S)N(Nc3ncc(C(F)(F)F)cc3Cl)C2=O)ccc1O the results were Apaf-1 inh 13.7, UBC13 polyUb -88.4, MEKK3 PB1 HTS 93.0, MEKK2 WT-MEK5 62.0*[inhibitor], PREPL inhibitor -100.5, MEKK2 mut-MEK5 -6.0, MEKK2wt confirm 76.0, MEKK2mut confirm -12.0 and MEKK3 confirm 98.0.
For Cc1ccccc1-c1nn(-c2ccc(F)cc2F)cc1CNCCCN(C)C the results were Apaf-1 inh 4.6, UBC13 polyUb 9.0, MEKK3 PB1 HTS 105.0, MEKK2 WT-MEK5 140.0*, PREPL inhibitor 32.1, MEKK2 mut-MEK5 23.0, MEKK2wt confirm 146.0, MEKK2mut confirm 29.0 and MEKK3 confirm 109.0.
`O=C(NCc1ccccc1)C(=O)NCC1OCCN1C(=O)c1cccs1` (centres undefined) gave Apaf-1 inh -12.3, UBC13 polyUb -4.2, MEKK3 PB1 HTS 132.0*, MEKK2 WT-MEK5 103.0, PREPL inhibitor 5.8, MEKK2 mut-MEK5 0.0, MEKK2wt confirm 99.0, MEKK2mut confirm 0.0 and MEKK3 confirm 102.0.
Screening O=C(O)C1C2C=CC(C2)C1C(=O)Nc1ccc(Cl)c(Cl)c1 (centres undefined) returned Apaf-1 inh -3.4, UBC13 polyUb -11.6, MEKK3 PB1 HTS 103.0, MEKK2 WT-MEK5 104.0, PREPL inhibitor -4.3, MEKK2 mut-MEK5 26.0*, MEKK2wt confirm 96.0, MEKK2mut confirm -1.0 and MEKK3 confirm 98.0.
CCc1ccc(CCN2C(=O)c3ccccc3C2=O)nc1 was read as Apaf-1 inh 1.6, UBC13 polyUb 2.9, MEKK3 PB1 HTS 75.0*[inhibitor], MEKK2 WT-MEK5 75.0, PREPL inhibitor 12.2, MEKK2 mut-MEK5 -31.0, MEKK2wt confirm 97.0, MEKK2mut confirm -4.0 and MEKK3 confirm 101.0.
O=C(COC(=O)Cc1ccccc1F)Nc1ccc2c(c1)OCCO2 was read as Apaf-1 inh -1.2, UBC13 polyUb 5.0, MEKK3 PB1 HTS 138.0*, MEKK2 WT-MEK5 107.0, PREPL inhibitor -5.3, MEKK2 mut-MEK5 0.0, MEKK2wt confirm 101.0, MEKK2mut confirm -6.0 and MEKK3 confirm 102.0.
Screening CCOc1ccc(Cl)cc1Nc1nc(NCCO)nc(N2CCCC2)n1 returned Apaf-1 inh -0.1, UBC13 polyUb 37.1, MEKK3 PB1 HTS 105.0, MEKK2 WT-MEK5 109.0, PREPL inhibitor -3.4 and MEKK2 mut-MEK5 4.0.
`CC(NC(=O)CN1CCN(C(=O)c2cccs2)CC1)c1ccc(F)cc1F` (centres undefined) gave Apaf-1 inh -2.6, UBC13 polyUb 8.3 and PREPL inhibitor 21.2.
`COc1ccc(-c2cc(-c3nnc(COC(=O)CC4CCCC4)o3)c3ccccc3n2)cc1OC` gave Apaf-1 inh 12.4, UBC13 polyUb 9.7, MEKK3 PB1 HTS 135.0*, MEKK2 WT-MEK5 93.0, PREPL inhibitor -3.2, MEKK2 mut-MEK5 0.0, MEKK2wt confirm 95.0, MEKK2mut confirm -9.0 and MEKK3 confirm 99.0.
Screening Cc1cc(C(=O)COC(=O)Cc2n[nH]c(=O)c3ccccc23)c(C)n1-c1ccc2c(c1)OCO2 returned Apaf-1 inh 11.5, UBC13 polyUb -9.6, MEKK3 PB1 HTS 139.0*, MEKK2 WT-MEK5 105.0, PREPL inhibitor -0.9, MEKK2 mut-MEK5 2.0, MEKK2wt confirm 110.0, MEKK2mut confirm 6.0 and MEKK3 confirm 104.0.
CC(C)n1ncc(N2CCOCC2)c(Cl)c1=O was read as Apaf-1 inh 1.8, UBC13 polyUb 1.3, MEKK3 PB1 HTS 104.0, MEKK2 WT-MEK5 101.0, PREPL inhibitor 1.4 and MEKK2 mut-MEK5 9.0.
`N#Cc1cccc(NC(=O)CSc2ccc3c4c(cccc24)C(=O)c2ccccc2-3)c1` gave MEKK3 PB1 HTS 92.0, MEKK2 WT-MEK5 77.0, PREPL inhibitor 9.8 and MEKK2 mut-MEK5 -7.0.
For C#CCOCCOCCOCCNc1nc(N2CCN(C(=O)[C@H](CCCCN)n3cc([C@@H](N)C(C)CC)nn3)CC2)nc(N2CCN(C(=O)[C@H](CCCCN)n3cc([C@@H](N)CO)nn3)CC2)n1 (some centres undefined) the results were Apaf-1 inh -10.7, UBC13 polyUb 46.3*, MEKK3 PB1 HTS 90.0, MEKK2 WT-MEK5 107.0, PREPL inhibitor 7.0 and MEKK2 mut-MEK5 -29.0.
Cc1cccc(/C=N/N(CCO)C2=NS(=O)(=O)c3ccccc32)c1 was read as Apaf-1 inh 4.1, UBC13 polyUb -11.1, MEKK3 PB1 HTS 138.0*, MEKK2 WT-MEK5 117.0, PREPL inhibitor -15.1, MEKK2 mut-MEK5 1.0, MEKK2wt confirm 107.0, MEKK2mut confirm 11.0 and MEKK3 confirm 103.0.
`COc1ccccc1OCCC(=O)NNC(=O)c1ccccc1F` gave Apaf-1 inh -10.5, UBC13 polyUb 3.0 and PREPL inhibitor 0.7.
Screening O=C(c1cc2ccccc2oc1=O)N(Cc1ccccc1F)C1CCS(=O)(=O)C1 (centres undefined) returned Apaf-1 inh -1.0, UBC13 polyUb -6.8, MEKK3 PB1 HTS 103.0, MEKK2 WT-MEK5 111.0, PREPL inhibitor -4.1 and MEKK2 mut-MEK5 5.0.
c1ccc2oc(NC3=NCN(C4CCCCC4)CN3)nc2c1 was read as Apaf-1 inh 2.5, UBC13 polyUb -7.5, MEKK3 PB1 HTS 98.0, MEKK2 WT-MEK5 93.0, PREPL inhibitor 1.8 and MEKK2 mut-MEK5 4.0.
